Molecules are shown by their SMILES. pIC50: −log10 of the molar value. Calls of active or inactive are those of the source. The rule behind the calls is not given here.

Assay [1] concerns Chorioallantoic membrane. Nature of the assay: Antiangiogenic activity in Leghorn chicken fertilized egg chorioallantoic membrane at 10 nM/egg measured after 48 hrs by CAM assay. The class given is functional, tissue-based. The conditions noted are these: Gallus gallus. The essentials:
(§1)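 Fertile Leghorn eggs incubated at 37.8°C, 40% humidity; window opened on day 7; compound, sunitinib or 0.9% NaCl mixed with DMSO applied on filter paper onto CAM; 48 h incubation, methanol fixation, photography; nascent vessels counted.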

In assay [2] the test system is SW480. Kind of assay: Cytotoxicity against human SW480 cells assessed as reduction in cell growth after 72 hrs by MTT assay. The class given is cell-based. The conditions noted are these: SW480, 72 h.
Assay [3] concerns HCT-116. Nature of the assay: Cytotoxicity against human HCT116 cells assessed as reduction in cell growth after 72 hrs by MTT assay. The class given is cell-based. As to conditions: HCT-116, 72 h.
For assay [4], the system named is NCM460. Kind of assay: Cytotoxicity against human NCM460 cells assessed as reduction in cell growth after 72 hrs by MTT assay. The class given is cell-based. As to conditions: NCM460, 72 h.
Assay [5] deals with Mus musculus. Nature of the assay: Antiangiogenic activity in Matrigel plug angiogenic Balb/c mouse model assessed as impaired vascularization by measuring loss of red colour in VEGF-supplemented matrigel at 20 to 60 mg/kg, sc measured after 15 days. The class given is functional, organism-based. The essentials:
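Balb/c nude mice (6–8 weeks), three groups, injected subcutaneously with 400 μL Matrigel alone or with VEGF (250 ng/mL) and/or compound; after 15 days plugs removed, weighed and photographed.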

Assay [6] deals with HUVEC. Nature of the assay: Antiangiogenic activity against VEGF-induced HUVEC assessed as inhibition of cell proliferation preincubated for 30 mins followed by VEGF addition measured after 24 hrs by MTT assay. The conditions noted are these: Homo sapiens. The class given is functional, cell-based. The essentials: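 HUVECs seeded 24 h, starved 16 h in M200 with 2% FBS, pretreated 30 min with compound at 0.1, 1, 10, 20 or 40 μM, then stimulated with VEGF (25 ng/mL) for 24 h; viability read by MTT; IC50 determined.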

The test system of assay [7] is Chorioallantoic membrane. Kind of assay: Antiangiogenic activity in Leghorn chicken fertilized egg chorioallantoic membrane measured after 48 hrs by CAM assay. The class given is functional, tissue-based. As to conditions: Gallus gallus. The gist of the method: as §1
The subject of assay [8] is HUVEC. Nature of the assay: Antiangiogenic activity against HUVEC assessed as inhibition of cell proliferation measured […] by MTT assay. The class given is functional, cell-based. As to conditions: Homo sapiens, 0.5 h.

Take `O=C(c1cccc(/C=C2\CC(=O)N(c3ccccc3)C2=O)c1)N1CCCC1`: in assay [1], the outcome was Active. The pIC50 in assay [2], in assay [3] and in assay [4] was below 4.00 in each case.
Regarding `CCCCNC(=O)c1cccc(/C=C2\CC(=O)N(Cc3ccccc3)C2=O)c1`, the values for the pIC50 in assay [2], in assay [3] and in assay [4] were below 4.00, 4.02 and below 4.00, respectively.
`O=C(Nc1ccc(F)cc1)c1cccc(/C=C2\CC(=O)N(c3ccccc3)C2=O)c1`: the pIC50 in assay [2], in assay [3] and in assay [4] was below 4.00 throughout.
`O=C(Nc1ccc(OC(F)F)cc1)c1cccc(/C=C2\CC(=O)N(c3ccccc3)C2=O)c1`: the pIC50 in assay [2], in assay [3] and in assay [4] was below 4.00 each time.
As to `Cc1ccc(N2C(=O)C/C(=C\c3cccc(C(=O)Nc4ccc(Cl)cc4)c3)C2=O)cc1`, the pIC50 in assay [2], in assay [3] and in assay [4] was below 4.00 in each case.
Turning to `Cc1ccc(NC(=O)c2cccc(/C=C3\CC(=O)N(c4ccccc4)C3=O)c2)cc1C`, the pIC50 in assay [2], in assay [3] and in assay [4] was below 4.00 in each case.
With `COc1cc(NC(=O)c2cccc(/C=C3\CC(=O)N(c4ccccc4)C3=O)c2)cc(OC)c1OC`, the pIC50 in assay [2], in assay [3] and in assay [4] was below 4.00 throughout.
Turning to `CCc1cccc(NC(=O)c2cccc(/C=C3\CC(=O)N(c4ccc(C)cc4)C3=O)c2)c1`, the figures for the pIC50 in assay [2], in assay [3] and in assay [4] were 4.18, 4.38 and below 4.00, respectively.
Regarding `CCc1cccc(NC(=O)c2cccc(/C=C3\CC(=O)N(c4ccccc4)C3=O)c2)c1`, the pIC50 is 4.05 in assay [2], 4.09 in assay [3] and below 4.00 in assay [4].
For `CCc1ccc(NC(=O)c2cccc(/C=C3\CC(=O)N(c4ccccc4)C3=O)c2)cc1` the same measures were below 4.00, below 4.00 and below 4.00.
For the compound `CCCCCN1C(=O)C/C(=C\c2cccc(C(=O)Nc3ccc(OC)cc3)c2)C1=O`, the pIC50 in assay [2], in assay [3] and in assay [4] was below 4.00 throughout.
For `COc1ccc(OC)c(NC(=O)c2cccc(/C=C3\CC(=O)N(c4ccccc4)C3=O)c2)c1`, the pIC50 in assay [2], in assay [3] and in assay [4] was below 4.00 each time.
Regarding `COc1ccc(NC(=O)c2cccc(CC3CC(=O)N(c4ccc(C)cc4)C3=O)c2)cc1` (stereo not given), the pIC50 in assay [2], in assay [3] and in assay [4] was below 4.00 in each case. In addition, the result in assay [5] was Active.
Turning to `COc1ccc(NC(=O)c2cccc(/C=C3\CC(=O)N(c4ccccc4)C3=O)c2)cc1`, the outcome in assay [1] was Active. The pIC50 in assay [2], in assay [3] and in assay [4] was below 4.00 throughout.
For the compound `O=C(Nc1ccccc1)c1cccc(/C=C2\CC(=O)N(c3ccccc3)C2=O)c1`, the pIC50 in assay [2], in assay [3] and in assay [4] was below 4.00 throughout.
Regarding `CCOc1ccc(NC(=O)c2cccc(/C=C3\CC(=O)N(Cc4ccccc4)C3=O)c2)cc1`, the pIC50 is 4.14 in assay [2], 4.38 in assay [3] and below 4.00 in assay [4].
Take `O=C(Nc1ccc(Cl)cc1)c1cccc(/C=C2\CC(=O)N(c3ccccc3)C2=O)c1`: the result in assay [1] was Active. Besides, the pIC50 in assay [2], in assay [3] and in assay [4] was below 4.00 throughout.
For the compound `Cc1cccc(NC(=O)c2cccc(/C=C3\CC(=O)N(c4ccccc4)C3=O)c2)c1`, the pIC50 in assay [2], in assay [3] and in assay [4] was below 4.00 in each case.
As for `O=C(c1cccc(/C=C2\CC(=O)N(c3ccccc3)C2=O)c1)N1CCOCC1`, the outcome in assay [1] was Active. Further, the negative-log IC50 (pIC50) in assay [2], in assay [3] and in assay [4] was below 4.00 in each case.
Consider `O=C(NC1CCCCC1)c1cccc(/C=C2\CC(=O)N(c3ccccc3)C2=O)c1`, for which the outcome in assay [1] was Active. For the same compound, the pIC50 in assay [2], in assay [3] and in assay [4] was below 4.00 each time.
On to `O=C(Nc1ccc(Cl)cc1)c1cccc(/C=C2\CC(=O)N(Cc3ccccc3)C2=O)c1`, for which the pIC50 in assay [2], in assay [3] and in assay [4] was below 4.00 each time.
On to `CCc1cccc(NC(=O)c2cccc(/C=C3\CC(=O)N(Cc4ccccc4)C3=O)c2)c1`, for which the pIC50 in assay [2] is 4.04; in assay [3] it was 4.09; in assay [4], below 4.00.
As to `CCOc1ccc(NC(=O)c2cccc(/C=C3\CC(=O)N(c4ccccc4)C3=O)c2)cc1`, the negative logarithm of the IC50 (pIC50) in assay [2] was 4.04; in assay [3] it was 4.07; in assay [4], below 4.00.
In the case of `Cc1ccc(NC(=O)c2cccc(/C=C3\CC(=O)N(c4ccccc4)C3=O)c2)cc1`, the pIC50 in assay [2], in assay [3] and in assay [4] was below 4.00 each time.
Turning to `O=C(NCc1ccccc1)c1cccc(/C=C2\CC(=O)N(c3ccccc3)C2=O)c1`, in assay [1], the result was Active. Further, the pIC50 in assay [2], in assay [3] and in assay [4] was below 4.00 each time.
On to `COc1ccc(NC(=O)c2cccc(/C=C3\CC(=O)N(c4ccccc4)C3=O)c2)c(C)c1`, for which the pIC50 in assay [2], in assay [3] and in assay [4] was below 4.00 in each case.
Take `Cc1ccc(N2C(=O)C/C(=C\c3cccc(C(=O)Nc4cccc(F)c4)c3)C2=O)cc1`: the results for the pIC50 in assay [2], in assay [3] and in assay [4] were 4.01, below 4.00 and below 4.00, respectively.
For the compound `O=C(Nc1cccc(F)c1)c1cccc(/C=C2\CC(=O)N(c3ccccc3)C2=O)c1`, the pIC50 in assay [2], in assay [3] and in assay [4] was below 4.00 each time.
For the compound `CSc1cccc(NC(=O)c2cccc(/C=C3\CC(=O)N(c4ccccc4)C3=O)c2)c1`, the pIC50 in assay [2] is 4.13; in assay [3], 4.19; in assay [4] it was below 4.00.
As to `CCCCN1C(=O)C/C(=C\c2cccc(C(=O)Nc3cccc(CC)c3)c2)C1=O`, the pIC50 in assay [2] is 4.08; in assay [3] it was 4.12; in assay [4], below 4.00.
Turning to `CCN(CC)CCNC(=O)c1c(C)[nH]c(/C=C2\C(=O)Nc3ccc(F)cc32)c1C` [SUNITINIB], the pIC50 is 5.44 in assay [6] and 5.19 in assay [8]. For the same compound, the outcome in assay [7] was Active.

The record behind these values is ChEMBL document CHEMBL4396917, “Synthesis and biological evaluation of novel benzylidene-succinimide derivatives as noncytotoxic antiangiogenic inhibitors with anticolorectal cancer activity in vivo” (Eur J Med Chem, 2019).
